Like-named read-outs stand apart in the source and are kept apart here.
Columns and labels:
guinea pigs [1] = assay type: in vivo, guinea pig; conditions: for Click threshold shift, difference as compared to the control group: single shot, vs water for injection ear
guinea pigs [2] = assay type: in vivo, guinea pig; conditions: for Hearing threshold at 4 kHz / Hearing threshold at 8 kHz / Hearing threshold at 16 kHz / Hearing threshold at 32 kHz / Mean hearing threshold at 1 kHz / Mean hearing threshold at 2 kHz: day 28
outer hair cells = assay: Outer hair cell counts in organ of Corti whole-mounts; assay type: in vivo, guinea pig; conditions: for Outer hair cell counts, 2nd turn / Outer hair cell counts, 3rd turn / Outer hair cell counts, apex / Outer hair cell counts, basal turn: after day 28
How it was run: (§1)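 Guinea pigs were dosed intratympanically (bulla filled; water for injection in the opposite ear) or intraperitoneally daily for 3 days. After the day-28 audiometry they were perfused with 4% buffered PFA. Cochleae were decapsulated and stained 30 min at room temperature with phalloidin-TRITC (0.3 µg/ml) and Hoechst 33342 (0.05 mg/ml), then imaged by confocal microscopy. Hair cells were counted in 3 random 200 μm segments per turn, as viable/(viable+missing) percentage.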

inner hair cells = assay: Inner hair cell counts in organ of Corti whole-mounts; assay type: in vivo, guinea pig; conditions: 1.5 mg/kg systemic; after day 28
How it was run: as §1

[3] = Body weight after systemic application; assay type: in vivo, guinea pig
peritoneum = assay: Histologic analysis of the peritoneum after i.p. application; assay type: in vivo, guinea pig; conditions: selected animals
[4] = cited from earlier work

## CNCC(Cl)c1ccc(OC(C)=O)cc1.Cl (centres unmarked) [CpdA, 2-(4-acetoxyphenyl)-2-chloro-N-methyl-ethylammonium chloride]
Guinea pigs [1]; 1 mM IT
  Click threshold shift, difference as compared to the control group: 28 dB
  Difference in click threshold shift vs control, day 28: 19 dB
Guinea pigs [1]; 1.5 mg/kg intraperitoneally on three consecutive days
  Change in click hearing thresholds as compared to baseline: did not result in clinically relevant or statistically significant changes
Guinea pigs [1]; 4.5 mg/kg intraperitoneally on three consecutive days
  Change in click hearing thresholds as compared to baseline: did not result in clinically relevant or statistically significant changes
Guinea pigs [1]; 10 mM IT
  Click threshold shift, difference as compared to the control group: 21 dB
  Difference in click threshold shift vs control, day 28: 12 dB
Guinea pigs [2]; 1 mM IT
  Hearing threshold at 4 kHz: 57.5 dB SPL
  Hearing threshold at 8 kHz: 40.8 dB SPL
  Hearing threshold at 16 kHz: 32.5 dB SPL
  Hearing threshold at 32 kHz: 50 dB SPL
  Mean hearing threshold at 1 kHz: 56.7 dB SPL
  Mean hearing threshold at 2 kHz: 55 dB
Guinea pigs [2]; 1.5 mg/kg intraperitoneally, day 21, p=0.048
  Frequency-specific ABR threshold shift vs baseline: 5 dB
Guinea pigs [2]; 10 mM IT
  Hearing threshold at 4 kHz: 49.2 dB SPL
  Hearing threshold at 8 kHz: 35 dB SPL
  Hearing threshold at 16 kHz: 35 dB SPL
  Hearing threshold at 32 kHz: 66.7 dB SPL
  Mean hearing threshold at 1 kHz: 44.2 dB SPL
  Mean hearing threshold at 2 kHz: 40 dB
Outer hair cells; 1 mM IT
  Outer hair cell counts, 2nd turn: 99.5 ± 1.3%
  Outer hair cell counts, 3rd turn: 99.0 ± 3.5%
  Outer hair cell counts, apex: 95.2 ± 7.5%
  Outer hair cell counts, basal turn: 99.5 ± 1.4%
Outer hair cells; 1.5 mg/kg systemic
  Outer hair cell counts, 2nd turn: 99.8 ± 1.3%
  Outer hair cell counts, 3rd turn: 97.7 ± 6.4%
  Outer hair cell counts, apex: 93.8 ± 9.3%
  Outer hair cell counts, basal turn: 99.6 ± 1.2%
Outer hair cells; 4.5 mg/kg systemic
  Outer hair cell counts, 2nd turn: 99.7 ± 1.3%
  Outer hair cell counts, 3rd turn: 98.5 ± 3.5%
  Outer hair cell counts, apex: 98.5 ± 3.0%
  Outer hair cell counts, basal turn: 99.9 ± 0.6%
Outer hair cells; 10 mM IT
  Outer hair cell counts, 2nd turn: 98.4 ± 2.4%
  Outer hair cell counts, 3rd turn: 98.8 ± 3.3%
  Outer hair cell counts, apex: 97.7 ± 4.2%
  Outer hair cell counts, basal turn: 99.6 ± 1.3%
Outer hair cells; any of the treatment groups (IT and systemic)
  Loss of outer or inner hair cells: did not result in a statistically significant loss
Inner hair cells
  Inner hair cell counts, 2nd turn: 99.6 ± 1.3%
  Inner hair cell counts, 3rd turn: 99.7 ± 1.2%
[3]
  Body weight: weight loss was also observed
peritoneum
  Histologic analysis of the peritoneum: did not show any inflammatory or necrotic alterations
[4]
  Stability in buffered solutions: instability

Reference: article PMC4885662 (The Laryngoscope, 2014)
